The source of these data is ChEMBL document CHEMBL1155221, “Identification of novel indanylsulfonamide guanylhydrazones as potent 5-HT6 serotonin receptor antagonists” (J Med Chem, 2009).

Assay [1] concerns the target T1, 5-hydroxytryptamine receptor 6 (Homo sapiens, UniProt P50406). Briefly: Displacement of [3H]LSD from human cloned 5HT6 receptor expressed in human HeLa cells. The format is cell-based.
The target of assay [2] is T1, 5-hydroxytryptamine receptor 6. Briefly: Inhibition of [3H]LSD binding to human recombinant 5HT6 receptor expressed in HEK293 cells at 100 nM after 60 mins by liquid scintillation counting. The format is cell-based. The essentials:
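Single-point competition at 100 nM test compound against [3H]-LSD on membranes from HEK-293 cells expressing recombinant human 5-HT6 receptor. Percent inhibition of radioligand binding reported.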

For assay [3] the target is unchanged. Briefly: Antagonist activity at human 5HT6 receptor expressed in HEK293F cells assessed as inhibition of 5-HT-stimulated cAMP production after 30 mins by HTRF assay. The format is functional, cell-based. A digest of the protocol:
(§1)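 HEK-293F cells stably expressing human 5-HT6 receptor. Compounds were tested against 5-HT-stimulated cAMP production, with cAMP read by homogeneous time-resolved fluorescence (HTRF). Antagonism expressed as Imax and IC50. Data are mean ± SEM of three experiments.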
(cAMP levels reflect the balance of adenylyl cyclase and phosphodiesterase activity.)

For assay [4] the target is unchanged. Briefly: Displacement of [3H]LSD from human recombinant 5HT6 receptor expressed in HEK293 cells after 60 mins by liquid scintillation counting. Type of assay: cell-based. The essentials: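 Competition binding on membranes from HEK-293 cells expressing recombinant human 5-HT6 receptor, with [3H]-LSD as radioligand. […] Values are mean ± SEM of three experiments.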
A general note: In a radioligand displacement assay an active substance lowers the binding of a labelled ligand.

Assay [5] has the same target. Nature of the assay: Antagonist activity at human 5HT6 receptor expressed in HEK293F cells assessed as inhibition of 5-HT-stimulated cAMP production at […] after 30 mins by HTRF assay. The format is functional, cell-based. The essentials:
as §1

Assay [6] has the same target. Nature of the assay: Antagonist activity at human 5HT6 receptor expressed in HEK293F cells assessed as inhibition of 5-HT-stimulated cAMP production at […] after 30 mins by HTRF assay relative to (+/-)-6-chloro-N-(3-(1-methylpyrrolidin-3-yl)-1H-inden-5-yl)imidazo[2,1-b]thiazole-5-sulfonamide. Type of assay: functional, cell-based.
The target of assay [7] is T2, 5-hydroxytryptamine receptor 1A (Homo sapiens, UniProt P08908).
T2 sequence (P08908 whole entry): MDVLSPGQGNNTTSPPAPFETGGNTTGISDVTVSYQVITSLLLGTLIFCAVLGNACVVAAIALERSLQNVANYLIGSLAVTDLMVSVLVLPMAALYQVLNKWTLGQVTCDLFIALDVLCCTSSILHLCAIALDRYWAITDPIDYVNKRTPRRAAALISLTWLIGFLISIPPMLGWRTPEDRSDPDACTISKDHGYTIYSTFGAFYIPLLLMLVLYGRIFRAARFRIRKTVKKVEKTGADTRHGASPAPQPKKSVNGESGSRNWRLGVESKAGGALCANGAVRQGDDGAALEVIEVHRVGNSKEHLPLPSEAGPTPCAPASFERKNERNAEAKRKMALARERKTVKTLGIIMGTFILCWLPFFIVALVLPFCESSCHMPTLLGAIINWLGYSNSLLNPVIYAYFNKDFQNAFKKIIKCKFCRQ
Briefly: Inhibition of human 5HT1A receptor.

Assay [8] deals with T3, Adrenergic receptor alpha-2 (Homo sapiens, UniProt P08913+P18825+P18089).
T3 sequence (P08913 whole entry): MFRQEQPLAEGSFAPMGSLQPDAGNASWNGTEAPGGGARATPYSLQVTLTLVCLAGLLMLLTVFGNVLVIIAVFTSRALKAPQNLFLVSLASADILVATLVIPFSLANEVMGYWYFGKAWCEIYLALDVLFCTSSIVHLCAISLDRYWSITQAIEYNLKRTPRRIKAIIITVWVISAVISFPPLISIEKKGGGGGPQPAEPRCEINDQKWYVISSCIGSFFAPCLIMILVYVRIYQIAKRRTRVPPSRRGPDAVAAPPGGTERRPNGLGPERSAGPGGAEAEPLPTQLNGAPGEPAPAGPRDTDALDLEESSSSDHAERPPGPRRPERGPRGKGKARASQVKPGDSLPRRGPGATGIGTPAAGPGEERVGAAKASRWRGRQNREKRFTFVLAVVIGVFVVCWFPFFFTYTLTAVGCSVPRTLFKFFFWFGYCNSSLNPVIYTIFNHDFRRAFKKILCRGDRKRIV
T3 sequence (P18825 whole entry): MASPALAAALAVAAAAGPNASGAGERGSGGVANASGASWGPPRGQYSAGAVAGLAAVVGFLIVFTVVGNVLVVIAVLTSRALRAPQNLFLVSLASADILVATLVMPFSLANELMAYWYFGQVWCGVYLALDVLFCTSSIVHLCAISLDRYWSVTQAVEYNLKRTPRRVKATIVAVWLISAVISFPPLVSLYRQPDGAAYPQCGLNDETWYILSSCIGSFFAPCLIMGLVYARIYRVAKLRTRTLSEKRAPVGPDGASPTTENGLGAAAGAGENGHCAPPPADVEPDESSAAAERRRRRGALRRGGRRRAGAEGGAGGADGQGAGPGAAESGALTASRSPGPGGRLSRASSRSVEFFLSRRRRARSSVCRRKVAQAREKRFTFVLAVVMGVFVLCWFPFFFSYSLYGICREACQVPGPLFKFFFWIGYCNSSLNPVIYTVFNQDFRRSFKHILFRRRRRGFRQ
T3 sequence (P18089 whole entry): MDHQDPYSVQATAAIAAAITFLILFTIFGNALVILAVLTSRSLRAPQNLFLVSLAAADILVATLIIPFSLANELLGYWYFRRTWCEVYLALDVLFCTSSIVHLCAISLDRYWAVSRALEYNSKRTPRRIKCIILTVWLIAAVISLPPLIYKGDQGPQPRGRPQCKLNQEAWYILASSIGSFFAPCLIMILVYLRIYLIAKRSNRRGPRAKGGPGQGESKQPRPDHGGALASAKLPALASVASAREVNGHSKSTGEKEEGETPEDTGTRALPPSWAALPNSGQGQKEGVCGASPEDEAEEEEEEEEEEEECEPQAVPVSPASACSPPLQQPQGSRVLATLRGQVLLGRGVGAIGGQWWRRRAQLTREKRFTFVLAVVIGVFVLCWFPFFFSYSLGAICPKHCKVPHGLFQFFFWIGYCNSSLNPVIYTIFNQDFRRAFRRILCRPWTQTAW
Briefly: Inhibition of human alpha 2 adrenoceptor.

The target of assay [9] is Sodium-dependent serotonin transporter (Homo sapiens, UniProt P31645). Briefly: Inhibition of human SERT.
The target of assay [10] is T4, 5-hydroxytryptamine receptor 2C (Homo sapiens, UniProt P28335).
T4 sequence (P28335 whole entry): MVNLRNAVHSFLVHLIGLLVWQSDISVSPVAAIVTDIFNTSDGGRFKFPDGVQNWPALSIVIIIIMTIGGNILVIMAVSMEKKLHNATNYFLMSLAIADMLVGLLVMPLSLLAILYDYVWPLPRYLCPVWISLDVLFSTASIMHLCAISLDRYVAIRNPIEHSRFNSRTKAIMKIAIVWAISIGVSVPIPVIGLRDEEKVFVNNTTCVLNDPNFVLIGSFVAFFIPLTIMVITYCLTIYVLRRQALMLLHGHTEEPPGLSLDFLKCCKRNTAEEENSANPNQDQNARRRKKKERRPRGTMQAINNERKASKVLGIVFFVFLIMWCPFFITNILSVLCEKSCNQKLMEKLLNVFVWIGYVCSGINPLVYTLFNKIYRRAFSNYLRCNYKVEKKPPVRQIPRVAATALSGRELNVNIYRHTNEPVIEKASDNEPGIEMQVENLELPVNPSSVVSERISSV
Nature of the assay: Inhibition of human 5HT2C receptor.

T1 sequence (P50406 whole entry): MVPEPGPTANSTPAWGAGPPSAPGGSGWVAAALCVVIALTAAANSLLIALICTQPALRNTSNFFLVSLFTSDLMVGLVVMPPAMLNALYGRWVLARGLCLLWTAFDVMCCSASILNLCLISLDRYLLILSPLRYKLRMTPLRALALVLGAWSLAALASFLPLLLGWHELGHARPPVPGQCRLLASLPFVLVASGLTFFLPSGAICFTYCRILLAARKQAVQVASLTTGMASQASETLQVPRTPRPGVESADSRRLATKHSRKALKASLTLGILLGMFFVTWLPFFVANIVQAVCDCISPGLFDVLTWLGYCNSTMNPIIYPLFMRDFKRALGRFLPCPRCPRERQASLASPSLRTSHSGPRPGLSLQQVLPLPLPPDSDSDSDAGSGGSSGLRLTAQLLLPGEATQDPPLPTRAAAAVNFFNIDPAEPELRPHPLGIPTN
Sodium-dependent serotonin transporter, sequence (P31645 whole entry): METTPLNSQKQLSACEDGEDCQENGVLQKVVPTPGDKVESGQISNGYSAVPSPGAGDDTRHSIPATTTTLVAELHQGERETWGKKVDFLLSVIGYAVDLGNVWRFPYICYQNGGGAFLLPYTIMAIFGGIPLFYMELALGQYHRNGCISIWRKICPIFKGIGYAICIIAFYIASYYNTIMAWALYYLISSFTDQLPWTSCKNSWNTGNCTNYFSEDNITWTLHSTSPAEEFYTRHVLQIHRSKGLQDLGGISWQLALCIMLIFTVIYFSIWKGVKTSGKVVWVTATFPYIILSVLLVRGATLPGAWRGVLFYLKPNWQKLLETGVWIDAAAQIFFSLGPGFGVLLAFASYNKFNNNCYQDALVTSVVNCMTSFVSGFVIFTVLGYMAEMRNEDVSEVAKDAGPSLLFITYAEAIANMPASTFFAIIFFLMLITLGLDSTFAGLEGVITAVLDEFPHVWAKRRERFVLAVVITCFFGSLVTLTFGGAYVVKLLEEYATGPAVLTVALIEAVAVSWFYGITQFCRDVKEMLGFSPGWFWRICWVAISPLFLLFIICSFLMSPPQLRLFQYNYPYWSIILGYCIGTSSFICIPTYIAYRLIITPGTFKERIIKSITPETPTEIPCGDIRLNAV

Turning to `C/C(=N\NC(=N)N)c1cn(S(=O)(=O)c2c(Cl)nc3sccn23)c2ccccc12`, the Ki in [1] is at most 8 nM.

In the case of `CN1CCC(C2=CCc3ccc(NS(=O)(=O)c4c(Cl)nc5sccn45)cc32)C1` (configuration not stated), in assay [2], the inhibition was above 80%. Moreover, the IC50 in assay [3] stood at 1580 nM. Also, the inhibition constant Ki in assay [4] was determined as 3 nM. Besides, the Imax in assay [5] was 100%.

Consider `CN1CCOc2ccc(S(=O)(=O)Nc3ccc4c(c3)/C(=N/NC(=N)N)CC4)cc21`, for which the Imax in [6] was determined as 187%. The IC50 in [7] was above 1000 nM; in assay [3] it was 581 nM. Besides, the inhibition in assay [2] was above 80%. The Ki in assay [4] turned out to be 26 nM.

For `CC1(C)C/C(=N\NC(=N)N)c2cc(NS(=O)(=O)c3c(Cl)nc4sccn34)ccc21.Cl`, in assay [6], the Imax was 146%. The IC50 in assay [7] was above 1000 nM; in assay [8], above 1 ×10⁴ nM; in [9], above 10000 nM; in assay [3] it was 238 nM; in assay [10], above 1000 nM. The inhibition in [2] is above 80%. Besides, the inhibition constant Ki in assay [4] came to 5.2 nM.

For `N=C(N)N/N=C1\CCc2c(NS(=O)(=O)c3c(Cl)nc4sccn34)cccc21`, the inhibition in [2] stood at 2%.

Take `Cl.N=C(N)N/N=C1\CCc2cc(NS(=O)(=O)c3c(Cl)nc4sccn34)ccc21`: the Imax in assay [6] amounted to 173%. For the same compound, the IC50 is above 10000 nM in [7], above 1000 nM in [8] and 47 nM in assay [3]. For the same compound, in [2], the inhibition is above 80%. Also, the Ki in assay [4] worked out at 2.6 nM.

On to `Cl.N=C(N)N/N=C1\CCc2ccc(NS(=O)(=O)c3ccc4ccccc4c3)cc21`, for which the Imax in assay [6] is 127%. The results for the IC50 in [7], in [8] and in assay [3] were above 1000 nM, above 1000 nM and 53 nM, respectively. Moreover, in assay [2], the inhibition was above 80%. The Ki in assay [4] amounted to 62 nM.

In the case of `C/C(=N\NC(=N)N)c1cn(S(=O)(=O)c2ccc(N)cc2)c2ccccc12`, the Ki in assay [1] was at most 8 nM.

With `CC1(C)C/C(=N\NC2=NCCN2)c2cc(NS(=O)(=O)c3c(Cl)nc4sccn34)ccc21`, in assay [2], the inhibition is 77%.

On to `CN1CCOc2ccc(S(=O)(=O)Nc3ccc4c(c3)/C(=N\NC3=NCCN3)CC4)cc21`, for which the inhibition in assay [2] was above 80%. Moreover, the Ki in [4] is 70 nM.

`CN(c1ccc2c(c1)/C(=N/NC(=N)N)CC2)S(=O)(=O)c1c(Cl)nc2sccn12.Cl`: in assay [6], the Imax was found to be 102%. In addition, the IC50 in assay [7] was above 1000 nM; in assay [8] it was above 1000 nM; in [3] it was 54 nM. Besides, in assay [2], the inhibition is above 80%. In assay [4], the Ki came out at 4.1 nM.

In assay [1], `COc1ccc(S(=O)(=O)Nc2ccc3[nH]cc(/C(C)=N/NC(=N)N)c3c2)cc1` registered a Ki of 1 nM.

As a reminder, the Ki is the dissociation constant of the complex between target and ligand, obtained from inhibition or displacement. As usually defined, the inhibition is the drop in the measured response relative to a control, in per cent.
